Data taken from article PMC6637745 (Journal of medicinal chemistry, 2018).

Columns and labels:
DAT = DAT (Homo sapiens, UniProt Q01959); experiment: NIMH-PDSP binding affinity panel
oxytocin = oxytocin (Homo sapiens, UniProt P30559); experiment: NIMH-PDSP binding affinity panel
VMAT 1,2 = experiment: NIMH-PDSP binding affinity panel; conditions: read-out: affinity; VMAT 1,2, vesicular monoamine transporter
σ2 = σ2 (Homo sapiens, UniProt Q5BJF2); experiment: NIMH-PDSP binding affinity panel
α2A-2C = experiment: NIMH-PDSP binding affinity panel; conditions: read-out: affinity
GABA = experiment: NIMH-PDSP binding affinity panel; conditions: read-out: affinity
Na + channel = experiment: NIMH-PDSP binding affinity panel; conditions: read-out: affinity
M (muscarinic) = experiment: NIMH-PDSP binding affinity panel; conditions: read-out: affinity
KA (kainate) = experiment: NIMH-PDSP binding affinity panel; conditions: read-out: affinity
PBR = PBR (Homo sapiens, UniProt P30536); experiment: NIMH-PDSP binding affinity panel
SERT = SERT (Homo sapiens, UniProt P31645); experiment: NIMH-PDSP binding affinity panel
BZP (benzodiazepine) = experiment: NIMH-PDSP binding affinity panel; conditions: read-out: affinity
NT (neurotrophin) = experiment: NIMH-PDSP binding affinity panel; conditions: read-out: affinity
H1 = H1 (Homo sapiens, UniProt P35367); experiment: NIMH-PDSP binding affinity panel
β1–3 = experiment: NIMH-PDSP binding affinity panel; conditions: read-out: affinity
5-HT2A-2C = experiment: NIMH-PDSP binding affinity panel; conditions: read-out: affinity
KOP = KOP (Homo sapiens, UniProt P41145); experiment: NIMH-PDSP binding affinity panel
[1] = over 100 cancer patients including GBM; cited from earlier work
5-HT3-7 = experiment: NIMH-PDSP binding affinity panel; conditions: read-out: affinity
cancer animal models = conditions: variety of cancer animal models; cited from earlier work
mGluR = experiment: NIMH-PDSP binding affinity panel; conditions: read-out: affinity, metabotropic glutamate receptors
smoothened = smoothened (Homo sapiens, UniProt Q99835); experiment: NIMH-PDSP binding affinity panel
MDR1 = MDR1 (Homo sapiens, UniProt P08183); experiment: NIMH-PDSP binding affinity panel
NK (neurokinin) = experiment: NIMH-PDSP binding affinity panel; conditions: read-out: affinity
NOP = NOP (Homo sapiens, UniProt P41146); experiment: NIMH-PDSP binding affinity panel
NMΔA = experiment: NIMH-PDSP binding affinity panel; conditions: read-out: affinity
DOR = DOR (Homo sapiens, UniProt P41143); experiment: NIMH-PDSP binding affinity panel
5-HT1A-1E = experiment: NIMH-PDSP binding affinity panel; conditions: read-out: affinity
D1-D5 = experiment: NIMH-PDSP binding affinity panel; conditions: read-out: affinity; D1-D5 dopamine
A (adenosine) = experiment: NIMH-PDSP binding affinity panel; conditions: read-out: affinity
I = experiment: NIMH-PDSP binding affinity panel; conditions: read-out: affinity
NET = NET (Homo sapiens, UniProt P23975); experiment: NIMH-PDSP binding affinity panel
[2] = molecular target: all other tested biogenic brain receptors, transporters, enzymes, and protein targets; experiment: NIMH-PDSP binding affinity panel; conditions: all other tested targets except H4R and σ1R
[3] = molecular target: EP (prostanoid receptors); experiment: NIMH-PDSP binding affinity panel; conditions: read-out: affinity
HERG = HERG (Homo sapiens, UniProt Q12809); experiment: NIMH-PDSP binding affinity panel
PKC = experiment: NIMH-PDSP binding affinity panel; conditions: read-out: affinity, protein kinase C
α1A-1C = experiment: NIMH-PDSP binding affinity panel; conditions: read-out: affinity
AMPA = experiment: NIMH-PDSP binding affinity panel; conditions: read-out: affinity
Ca+ channel = experiment: NIMH-PDSP binding affinity panel; conditions: read-out: affinity
CB1, CB2 = experiment: NIMH-PDSP binding affinity panel; conditions: read-out: affinity; CB1, CB2 cannabinoid
[4] = rodents, blood; cited from earlier work
[5] = Baseline ex vivo biodistribution; assay type: in vivo, male white mice; conditions: mouse brain, followed by gradual washout
brain MT [6] = experiment: microPET imaging in rats; assay type: in vivo; conditions: male Sprague—Dawley rats, n = 2
How it was run: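 Anaesthetised Sprague–Dawley rats (n = 2) were transmission-scanned on a Trifoil PET/CT. The [11C] tracer (100 ± 20 μCi) was injected into the tail vein and acquired for 60 min. Reconstruction used attenuation correction, Fourier rebinning and filtered back-projection, and images were summed over 0–60 min.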

[7] = Lipophilicity by shake flask method; assay type: physicochemical; conditions: 1-octanol / phosphate buffer, n = 4
How it was run: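 The [11C]-labelled test compound was partitioned between 1-octanol and freshly prepared phosphate buffer by shake flask, and the result expressed as log Poct/water.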

[8] = Stability in ethanol–saline formulation; assay type: physicochemical; conditions: 5% ethanol–saline formulation, sterile conditions, 4 h, n = 4
How it was run: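 The stability of the [11C]-labelled test compound was checked by reverse-phase HPLC with photodiode-array and sodium iodide radioactivity detectors.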

brain MT [9] = experiment: microPET imaging in mice, baseline and blocking; assay type: in vivo, athymic nude male mice
How it was run: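 Mice were anaesthetised and transmission-scanned on a Trifoil PET/CT. The [11C] tracer (50 ± 10 μCi) was given by tail vein, followed by 60 min dynamic acquisition. Images were reconstructed with attenuation correction, Fourier rebinning and filtered back-projection, and summed over 0–60 min. In blocking scans, unlabelled test compound (5 mg/kg iv) was given before the tracer, with n = 3.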

MT = experiment: Blocking biodistribution with cold MPC-6827; assay type: in vivo, male white mice
How it was run: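 This was a blocking biodistribution. Unlabelled test compound (5 mg/kg iv) was given 20 min before tail-vein injection of the [11C] tracer at 100 ± 20 μCi in 10% ethanol–saline, with no anaesthesia. Tissues were harvested at 30 min, gamma-counted and expressed as %ID/g, with n = 3. Specific binding was taken from blocked versus baseline uptake.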

[10] = 30 min, MPC-6827 5 mg/kg iv 20 min prior to radioligand, n = 3

Sequence of H1 (P35367 whole entry): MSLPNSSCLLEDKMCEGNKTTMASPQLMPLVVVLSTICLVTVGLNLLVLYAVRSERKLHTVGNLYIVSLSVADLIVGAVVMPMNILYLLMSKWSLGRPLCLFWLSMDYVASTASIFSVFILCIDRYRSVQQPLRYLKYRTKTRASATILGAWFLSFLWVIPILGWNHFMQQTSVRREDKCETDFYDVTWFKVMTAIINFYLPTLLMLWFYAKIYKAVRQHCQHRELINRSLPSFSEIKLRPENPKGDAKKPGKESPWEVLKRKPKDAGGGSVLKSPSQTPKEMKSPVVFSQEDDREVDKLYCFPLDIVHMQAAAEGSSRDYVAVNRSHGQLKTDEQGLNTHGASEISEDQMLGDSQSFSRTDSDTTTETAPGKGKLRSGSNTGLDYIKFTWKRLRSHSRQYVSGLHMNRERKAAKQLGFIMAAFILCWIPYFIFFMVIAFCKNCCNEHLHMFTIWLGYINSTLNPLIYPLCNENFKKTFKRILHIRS
Sequence of DAT (Q01959 whole entry, species assumed): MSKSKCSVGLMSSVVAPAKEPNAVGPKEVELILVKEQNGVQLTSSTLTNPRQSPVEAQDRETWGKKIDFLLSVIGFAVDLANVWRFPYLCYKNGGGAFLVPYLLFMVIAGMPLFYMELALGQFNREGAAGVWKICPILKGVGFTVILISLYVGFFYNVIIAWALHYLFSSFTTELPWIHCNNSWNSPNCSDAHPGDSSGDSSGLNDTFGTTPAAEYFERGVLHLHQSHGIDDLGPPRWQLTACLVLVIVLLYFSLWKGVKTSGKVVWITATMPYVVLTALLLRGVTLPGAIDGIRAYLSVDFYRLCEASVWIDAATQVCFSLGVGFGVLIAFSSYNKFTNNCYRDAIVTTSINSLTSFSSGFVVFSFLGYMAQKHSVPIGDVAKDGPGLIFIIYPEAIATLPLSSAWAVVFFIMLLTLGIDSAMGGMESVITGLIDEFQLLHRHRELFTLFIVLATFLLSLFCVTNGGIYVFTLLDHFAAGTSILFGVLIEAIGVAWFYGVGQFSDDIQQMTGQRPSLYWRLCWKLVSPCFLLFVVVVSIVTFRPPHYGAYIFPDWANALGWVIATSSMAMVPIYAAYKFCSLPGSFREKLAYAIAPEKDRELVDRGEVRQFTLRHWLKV
Sequence of SERT (P31645 whole entry, species assumed): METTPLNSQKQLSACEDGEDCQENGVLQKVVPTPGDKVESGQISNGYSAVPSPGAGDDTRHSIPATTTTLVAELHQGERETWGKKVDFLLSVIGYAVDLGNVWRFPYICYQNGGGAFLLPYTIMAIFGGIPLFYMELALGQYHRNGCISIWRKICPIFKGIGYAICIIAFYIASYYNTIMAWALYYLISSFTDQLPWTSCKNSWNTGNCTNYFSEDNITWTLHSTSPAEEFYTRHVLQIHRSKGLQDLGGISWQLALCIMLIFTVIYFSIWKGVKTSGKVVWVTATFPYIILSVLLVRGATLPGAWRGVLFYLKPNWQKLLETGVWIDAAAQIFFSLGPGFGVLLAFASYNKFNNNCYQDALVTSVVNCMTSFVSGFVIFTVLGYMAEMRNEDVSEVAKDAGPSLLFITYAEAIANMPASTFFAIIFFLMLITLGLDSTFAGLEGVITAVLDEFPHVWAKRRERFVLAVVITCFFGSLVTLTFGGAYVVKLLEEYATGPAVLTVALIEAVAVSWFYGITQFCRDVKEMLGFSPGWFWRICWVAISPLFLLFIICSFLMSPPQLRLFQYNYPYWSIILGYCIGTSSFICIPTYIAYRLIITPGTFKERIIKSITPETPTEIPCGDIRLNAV
Sequence of σ2 (Q5BJF2 whole entry): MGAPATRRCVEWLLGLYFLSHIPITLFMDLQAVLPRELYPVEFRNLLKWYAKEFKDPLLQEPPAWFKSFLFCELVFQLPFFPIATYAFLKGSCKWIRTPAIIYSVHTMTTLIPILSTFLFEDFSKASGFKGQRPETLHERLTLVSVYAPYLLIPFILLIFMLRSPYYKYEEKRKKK
Sequence of NOP (P41146 whole entry): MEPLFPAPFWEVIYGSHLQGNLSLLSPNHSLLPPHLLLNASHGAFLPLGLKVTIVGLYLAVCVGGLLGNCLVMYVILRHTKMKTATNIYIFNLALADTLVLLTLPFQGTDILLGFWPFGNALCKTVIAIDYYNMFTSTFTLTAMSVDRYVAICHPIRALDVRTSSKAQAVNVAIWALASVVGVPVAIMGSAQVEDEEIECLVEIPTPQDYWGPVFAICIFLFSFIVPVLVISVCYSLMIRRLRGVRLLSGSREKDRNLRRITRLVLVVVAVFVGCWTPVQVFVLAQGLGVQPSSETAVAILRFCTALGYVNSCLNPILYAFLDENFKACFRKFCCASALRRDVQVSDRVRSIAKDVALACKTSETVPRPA
Sequence of DOR (P41143 whole entry): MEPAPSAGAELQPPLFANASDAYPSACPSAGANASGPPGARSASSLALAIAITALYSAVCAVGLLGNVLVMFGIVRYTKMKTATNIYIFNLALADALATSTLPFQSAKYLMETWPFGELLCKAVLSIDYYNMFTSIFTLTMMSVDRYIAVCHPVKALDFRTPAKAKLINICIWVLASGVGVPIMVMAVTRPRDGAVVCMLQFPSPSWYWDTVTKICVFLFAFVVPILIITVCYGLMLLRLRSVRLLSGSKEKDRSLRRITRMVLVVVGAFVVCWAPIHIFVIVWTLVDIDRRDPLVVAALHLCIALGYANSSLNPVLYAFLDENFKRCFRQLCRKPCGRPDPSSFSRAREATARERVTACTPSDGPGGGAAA
Sequence of MDR1 (P08183 whole entry, species assumed): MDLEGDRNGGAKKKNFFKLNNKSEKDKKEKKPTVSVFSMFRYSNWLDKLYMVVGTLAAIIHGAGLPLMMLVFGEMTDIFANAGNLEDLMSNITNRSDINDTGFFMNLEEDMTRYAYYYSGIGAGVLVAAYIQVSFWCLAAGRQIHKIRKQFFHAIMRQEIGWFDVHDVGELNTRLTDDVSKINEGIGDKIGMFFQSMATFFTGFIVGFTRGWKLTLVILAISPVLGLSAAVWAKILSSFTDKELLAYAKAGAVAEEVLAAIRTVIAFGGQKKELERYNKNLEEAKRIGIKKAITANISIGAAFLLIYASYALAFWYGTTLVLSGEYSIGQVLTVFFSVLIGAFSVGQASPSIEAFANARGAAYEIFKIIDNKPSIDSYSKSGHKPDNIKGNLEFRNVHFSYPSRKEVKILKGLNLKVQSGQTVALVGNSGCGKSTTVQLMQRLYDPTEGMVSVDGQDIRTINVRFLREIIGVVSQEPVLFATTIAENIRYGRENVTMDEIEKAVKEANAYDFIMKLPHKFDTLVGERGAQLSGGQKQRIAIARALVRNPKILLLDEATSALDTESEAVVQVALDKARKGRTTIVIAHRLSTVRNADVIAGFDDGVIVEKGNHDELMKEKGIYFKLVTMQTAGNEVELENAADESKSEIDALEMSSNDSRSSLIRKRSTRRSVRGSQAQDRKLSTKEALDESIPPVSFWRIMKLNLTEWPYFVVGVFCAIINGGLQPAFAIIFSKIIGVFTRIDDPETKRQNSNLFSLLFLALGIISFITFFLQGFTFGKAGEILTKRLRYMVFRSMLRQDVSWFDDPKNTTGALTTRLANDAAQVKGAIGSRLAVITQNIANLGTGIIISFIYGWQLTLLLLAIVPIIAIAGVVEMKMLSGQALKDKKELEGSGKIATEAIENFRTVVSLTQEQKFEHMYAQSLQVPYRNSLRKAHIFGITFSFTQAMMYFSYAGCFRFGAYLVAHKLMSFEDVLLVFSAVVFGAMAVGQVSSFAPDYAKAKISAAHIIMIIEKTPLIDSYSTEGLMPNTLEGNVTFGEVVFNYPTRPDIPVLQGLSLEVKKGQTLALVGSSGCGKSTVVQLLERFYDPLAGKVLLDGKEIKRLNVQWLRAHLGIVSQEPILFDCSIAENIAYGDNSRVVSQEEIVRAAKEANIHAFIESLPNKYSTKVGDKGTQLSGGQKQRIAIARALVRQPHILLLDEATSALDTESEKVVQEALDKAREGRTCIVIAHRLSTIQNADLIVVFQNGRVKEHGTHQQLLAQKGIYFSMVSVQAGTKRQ
Sequence of KOP (P41145 whole entry): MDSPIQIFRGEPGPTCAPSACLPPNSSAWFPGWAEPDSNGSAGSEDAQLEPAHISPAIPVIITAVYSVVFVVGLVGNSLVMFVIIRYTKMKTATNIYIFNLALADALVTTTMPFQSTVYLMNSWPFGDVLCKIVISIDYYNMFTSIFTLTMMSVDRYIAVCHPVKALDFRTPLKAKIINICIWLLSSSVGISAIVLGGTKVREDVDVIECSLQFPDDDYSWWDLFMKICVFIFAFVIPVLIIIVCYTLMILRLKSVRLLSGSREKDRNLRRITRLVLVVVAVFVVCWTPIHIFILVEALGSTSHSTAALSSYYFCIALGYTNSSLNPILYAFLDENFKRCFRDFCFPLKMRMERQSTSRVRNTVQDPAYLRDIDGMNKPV
Sequence of oxytocin (P30559 whole entry): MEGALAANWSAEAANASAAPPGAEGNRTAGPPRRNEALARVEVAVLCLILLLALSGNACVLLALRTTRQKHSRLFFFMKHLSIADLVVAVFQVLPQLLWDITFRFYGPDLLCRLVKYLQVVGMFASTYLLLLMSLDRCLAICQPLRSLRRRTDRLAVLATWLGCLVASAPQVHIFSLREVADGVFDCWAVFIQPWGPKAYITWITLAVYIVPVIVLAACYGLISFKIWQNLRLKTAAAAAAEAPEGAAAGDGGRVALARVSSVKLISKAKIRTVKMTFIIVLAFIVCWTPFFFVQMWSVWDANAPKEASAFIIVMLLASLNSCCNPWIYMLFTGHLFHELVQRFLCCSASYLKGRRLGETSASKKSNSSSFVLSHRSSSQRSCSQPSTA
Sequence of PBR (P30536 whole entry, species assumed): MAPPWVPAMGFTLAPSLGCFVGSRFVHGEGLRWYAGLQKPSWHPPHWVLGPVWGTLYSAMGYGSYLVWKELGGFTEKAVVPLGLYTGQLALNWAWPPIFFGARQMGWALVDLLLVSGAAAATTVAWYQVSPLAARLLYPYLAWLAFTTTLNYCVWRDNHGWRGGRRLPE

Structure (SMILES): COc1ccc(N(C)c2nc(C)nc3ccccc23)cc1 [MPC-6827]
- Ki (DAT): > 10 µM
- Ki (oxytocin): > 10 µM
- Ki (VMAT 1,2): > 10 µM
- Ki (σ2): > 10 µM
- Ki (α2A-2C): > 10 µM
- Ki (GABA): > 10 µM
- Ki (Na + channel): > 10 µM
- Ki (M (muscarinic)): > 10 µM
- Ki (KA (kainate)): > 10 µM
- Ki (PBR): > 10 µM
- Ki (SERT): > 10 µM
- Ki (BZP (benzodiazepine)): > 10 µM
- Ki (NT (neurotrophin)): > 10 µM
- Ki (H1): > 10 µM
- Ki (β1–3): > 10 µM
- Ki (5-HT2A-2C): > 10 µM
- Ki (KOP): > 10 µM
- safety in human subjects [1]: proven to be safe
- Ki (5-HT3-7): > 10 µM
- tumor growth in cancer animal models (cancer animal models): suppression of tumor growth
- Ki (mGluR): > 10 µM
- Ki (smoothened): > 10 µM
- Ki (MDR1): > 10 µM
- Ki (NK (neurokinin)): > 10 µM
- Ki (NOP): > 10 µM
- Ki (NMΔA): > 10 µM
- Ki (DOR): > 10 µM
- Ki (5-HT1A-1E): > 10 µM
- Ki (D1-D5): > 10 µM
- Ki (A (adenosine)): > 10 µM
- Ki (I): > 10 µM
- Ki (NET): > 10 µM
- Ki [2]: > 10 µM
- Ki [3]: > 10 µM
- Ki (HERG): > 10 µM
- Ki (PKC): > 10 µM
- Ki (α1A-1C): > 10 µM
- Ki (AMPA): > 10 µM
- Ki (Ca+ channel): > 10 µM
- Ki (CB1, CB2): > 10 µM
- plasma binding [4]: 98.2%

Structure (SMILES): Cc1nc(N(C)c2ccc(O[11CH3])cc2)c2ccccc2n1 [[^11C]MPC-6827]
- time of peak brain activity [5]: 5 min
- BBB penetration and brain retention (microPET) (brain MT [6]): BBB penetration and excellent retention
- log Poct/water [7]: 3.8
- stability in formulation [8]: stable
- BBB penetration and brain retention (microPET) (brain MT [9]; athymic nude male mice, n = 3, 0–60 min): penetrates the BBB and shows excellent retention in mouse brain
- radioligand binding in thyroid or salivary gland during blocking (microPET) (brain MT [9]; blocking with 5 mg/kg MPC-6827, mice): displaced
- blocking of brain activity (microPET) (brain MT [9]; iv 5 mg/kg unlabeled MPC-6827, n = 3): substantially blocked
- specific binding in brain (MT; [10]): 70%
- specific binding in heart (MT; [10]): 16%
- specific binding in lungs (MT; [10]): 30%
- specific binding in muscles (MT; [10]): 60%
- specific binding in pancreas (MT; [10]): 20%
- specific binding in the rest of the tested regions (MT; 30 min, regions other than brain, muscles, spleen, lungs, pancreas, heart): no significant specific binding
- displacement of kidney and liver binding (MT; blocking with cold MPC-6827, mice): not displaced
- ratio of specific to nonspecific binding in brain relative to muscle (MT; brain vs muscle, Figure 1B): 10 times
